Here are results for seven molecules from ChEMBL document CHEMBL3351933, “Indimicins A-E, Bisindole Alkaloids from the Deep-Sea-Derived Streptomyces sp. SCSIO 03032” (J Nat Prod, 2014).

The test system of one experiment is Staphylococcus aureus. Description: Antimicrobial activity against Staphylococcus aureus ATCC 29213 by the broth microdilution method. It is filed as functional. A general note: Dilution methods test growth across graded concentrations, often in twofold steps.
A further experiment concerns HepG2. Description: Cytotoxicity against human HepG2 cells by SRB assay. It is filed as functional, cell-based. The method, boiled down:
(§1)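 Sulforhodamine B (SRB) cytotoxicity assay, following an earlier published protocol, run in vitro against a four-line human tumor panel: HepG2 (hepatocellular liver carcinoma), MCF7 (breast adenocarcinoma), NCI-H460 (non-small-cell lung cancer) and SF268 (glioma). IC50 values reported in μM.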
In general terms: Sulforhodamine B stains cellular protein and so reports cell mass.

The subject of another experiment is Candida albicans. Description: Antimicrobial activity against Candida albicans ATCC10231 by the broth microdilution method. It is filed as functional.
For another experiment, the system named is Bacillus thuringiensis. Description: Antimicrobial activity against Bacillus thuringiensis SCSIO BT01 by the broth microdilution method. It is filed as functional.
Another experiment deals with NCI-H460. In words: Cytotoxicity against human NCI-H460 cells by SRB assay. It is filed as functional, cell-based. In outline: as §1
Another experiment deals with Bacillus subtilis. In words: Antimicrobial activity against Bacillus subtilis SCSIO BS01 by the broth microdilution method. It is filed as functional.
The subject of another experiment is MCF7. Description: Cytotoxicity against human MCF7 cells by SRB assay. It is filed as functional, cell-based. The method, boiled down:
as §1

In another experiment the test system is Escherichia coli. In words: Antimicrobial activity against Escherichia coli ATCC 25922 by the broth microdilution method. It is filed as functional.

Structures are written as SMILES. Activity calls are given as the source filed them.

The MIC is the smallest concentration in the dilution series that meets the test's criterion for growth inhibition. The low end stands for a more susceptible organism, the high end for a less susceptible organism. By IC50 is commonly meant the concentration at which inhibition is half-maximal. Higher therefore signals a need for much substance. With `CN1c2ccc(Cl)cc2[C@@]2(C)c3c[nH]cc3-c3c([nH]c4ccc(Cl)cc34)[C@@H]12`, the minimum inhibitory concentration (MIC) in the experiment with Staphylococcus aureus, against Candida albicans, against Bacillus thuringiensis, in the experiment on Bacillus subtilis and in the experiment with Escherichia coli was above 128 µg/mL in each case. Also, the inhibition result with HepG2 and in the experiment with NCI-H460 was “inactive” in each case. In the experiment on MCF7, this molecule returned an IC50 above 10 µM.
In the case of `Cc1c2c(cn1C)[C@]1(C)c3cc(Cl)ccc3N(C)[C@@H]1c1[nH]c3ccc(Cl)cc3c1-2`, the MIC with Staphylococcus aureus, in the experiment on Candida albicans, against Bacillus thuringiensis, in the experiment on Bacillus subtilis and against Escherichia coli was above 128 µg/mL in each case. Moreover, the inhibition result in the experiment with HepG2 and with NCI-H460 was “inactive” in each case. The half-maximal inhibitory concentration (IC50) in the experiment on MCF7 worked out at 10 µM.
For the molecule `CN1c2ccc(Cl)cc2[C@@]2(C)c3cn(C)cc3-c3c([nH]c4ccc(Cl)cc34)[C@@H]12`, the MIC in the experiment on Staphylococcus aureus, against Candida albicans, against Bacillus thuringiensis, against Bacillus subtilis and against Escherichia coli was above 128 µg/mL in each case. The inhibition result in the experiment with HepG2 and in the experiment on NCI-H460 was “inactive” throughout. The same molecule gave a 50% inhibitory concentration (IC50) in the experiment with MCF7 above 10 µM.
On to `COC(=O)c1c(-c2c[nH]c3ccc(Cl)cc23)c(-c2c[nH]c3ccc(Cl)cc23)c(C(=O)OC)n1C`, for which the minimal inhibitory concentration (MIC) with Staphylococcus aureus, with Candida albicans, in the experiment with Bacillus thuringiensis, against Bacillus subtilis and in the experiment on Escherichia coli was above 128 µg/mL each time. For the same molecule, the inhibition entry in the experiment with HepG2 and in the experiment with NCI-H460 was “inactive” in each case. The same molecule had a concentration for half-maximal inhibition (IC50) with MCF7 above 10 µM.
Regarding `Cc1[nH]cc2c1-c1c([nH]c3ccc(Cl)cc13)[C@H]1N(C)c3ccc(Cl)cc3[C@@]21C`, the MIC against Staphylococcus aureus, with Candida albicans, with Bacillus thuringiensis, with Bacillus subtilis and in the experiment with Escherichia coli was above 128 µg/mL in each case. For the same molecule, the inhibition entry with HepG2 and in the experiment on NCI-H460 was “inactive” in each case. Further, in the experiment with MCF7, the 50% inhibitory concentration (IC50) is above 10 µM.
`COC(=O)c1c(-c2c[nH]c3ccc(Cl)cc23)c(-c2c[nH]c3ccc(Cl)cc23)cn1C`: the MIC in the experiment on Staphylococcus aureus, against Candida albicans, in the experiment on Bacillus thuringiensis, in the experiment with Bacillus subtilis and in the experiment on Escherichia coli was above 128 µg/mL in each case. Moreover, the inhibition result in the experiment on HepG2 and in the experiment with NCI-H460 was “inactive” throughout. In addition, in the experiment with MCF7, the half-inhibitory concentration (IC50) was above 10 µM.
Regarding `CN1C[C@](C)(c2cn(C)cc2-c2c[nH]c3ccc(Cl)cc23)c2cc(Cl)ccc21`, the MIC against Staphylococcus aureus, in the experiment on Candida albicans, against Bacillus thuringiensis, against Bacillus subtilis and with Escherichia coli was above 128 µg/mL each time. The inhibition entry in the experiment on HepG2 and in the experiment on NCI-H460 was “inactive” throughout. Further, the IC50 with MCF7 is above 10 µM.
